Laboratory results taken from ChEMBL document CHEMBL2424587, “Antiproliferative activity of abietane diterpenoids against human tumor cells” (J Nat Prod, 2013).
pIC50: −log10 of the molar value. Activity calls are given as the source filed them. The calls are words filed in the database; no cut-off is given here.

Key:
HL-60 [1] = assay: Induction of apoptosis in human HL60 cells assessed as release of Smac/DIABLO to cytosolic fraction by Western blotting analysis; type: functional, cell-based
HL-60 [2] = assay: Induction of apoptosis in human HL60 cells assessed as hypodiploid cells at 3 uM after 24 hrs by flow cytometry (reference value: 4.4 +/- 0.8%); type: functional
HL-60 [3] = assay: Induction of apoptosis in human HL60 cells assessed as procaspase-4 cleavage at 3 uM after 24 hrs by immunoblotting analysis; type: functional, cell-based
How it was run: (§1)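 HL-60 cells treated 24 h with 3 μM; immunoblots of lysates probed with antibodies that recognize both pro-caspases and cleaved caspases, and for PARP.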

HL-60 [4] = assay: Induction of apoptosis in human HL60 cells assessed as early apoptotic cells at 3 uM after 24 hrs by AnnexinV-FITC/propidium iodide staining-based flow cytometry (reference value: 1.6%); type: functional
How it was run: (§2)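 HL-60 cells given 3 μM for 24 h, stained with annexin V-FITC and propidium iodide, and analysed by flow cytometry; annexin+/PI− cells scored as early apoptotic and double-positive cells as late; three separate experiments.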

HL-60 [5] = assay: Induction of apoptosis in human HL60 cells assessed as PARP cleavage at 3 uM after 24 hrs by immunoblotting analysis; type: functional, cell-based; how it was run: as §1
U-937 [6] = assay: Cytotoxicity against human U937 cells after 72 hrs by MTT assay; type: functional, cell-based; settings: U-937, 72 h
How it was run: (§3)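 MTT assay: 1 × 10^4 exponentially growing cells per well incubated 72 h over a range of compound concentrations; MTT 0.5 mg/mL for 4 h at 37 °C, then 10% SDS in 0.05 M HCl overnight at room temperature in the dark; absorbance at 570 nm. Leukemia and SK-MEL-1 lines grown in RPMI 1640, MCF-7 in DMEM, both with 10% heat-inactivated FBS. IC50 given as mean ± SEM of 3–5 independent experiments, each in triplicate.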

HL-60 [7] = assay: Induction of apoptosis in human HL60 cells assessed as nuclear chromatin fragmentation after 6 hrs by Hoechst 33258 staining-based fluorescence microscopy; type: functional, cell-based
HL-60 [8] = assay: Induction of apoptosis in human HL60 cells assessed as reduction in mitochondrial membrane potential at 3 uM after 24 hrs by JC-1 staining-based flow cytometry in presence of cyclosporin A; type: functional, cell-based
How it was run: (§4)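 HL-60 cells exposed to 3 μM diterpene for 24 h alongside permeability transition pore inhibitors cyclosporin A (25 μM, 24 h) or bongkrekic acid (25−50 μM, 24 h). Apoptosis was scored by flow cytometry. Mitochondrial membrane potential was read by JC-1 fluorescence on flow cytometry.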

HL-60 [9] = assay: Induction of apoptosis in human HL60 cells assessed as late apoptotic cells at 3 uM after 24 hrs by AnnexinV-FITC/propidium iodide staining-based flow cytometry (reference value: 3.1%); type: functional; how it was run: as §2
HL-60 [10] = assay: Induction of apoptosis in human HL60 cells assessed as procaspase-9 cleavage at 3 uM after 24 hrs by immunoblotting analysis; type: functional, cell-based; how it was run: as §1
U-937 [11] = assay: Cytotoxicity against human U937 cells overexpressing Bcl-2 protein after 72 hrs by MTT assay; type: functional, cell-based; settings: U-937, 72 h
HL-60 [12] = assay: Cytotoxicity against human HL60 cells after 72 hrs by MTT assay; type: functional, cell-based; settings: HL-60, 72 h; how it was run: as §3
HL-60 [13] = assay: Induction of apoptosis in human HL60 cells at 3 uM after 24 hrs by flow cytometry in presence of Z-VAD-FMK; type: functional, cell-based
How it was run: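 HL-60 cells pretreated with pancaspase inhibitor Z-VAD-FMK (100 μM), then given diterpene (3 μM) for 24 h. Hypodiploid (sub-G1) apoptotic cells were counted by flow cytometry. Mean ± SE of three independent experiments, each in triplicate.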

HL-60 [14] = assay: Induction of apoptosis in human HL60 cells assessed as reduction in mitochondrial membrane potential at 3 uM after 24 hrs by JC-1 staining-based flow cytometry; type: functional, cell-based
How it was run: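 ΔΨm in HL-60 cells after 24 h at 3 μM assessed by JC-1 fluorescence on flow cytometry; two separate experiments, each in triplicate.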

HL-60 [15] = assay: Induction of apoptosis in human HL60 cells assessed as procaspase-8 cleavage at 3 uM after 24 hrs by immunoblotting analysis; type: functional, cell-based; how it was run: as §1
HL-60 [16] = assay: Cytotoxicity against human HL60 cells overexpressing neomycin-resistant gene after 72 hrs by MTT assay; type: functional, cell-based
HL-60 [17] = assay: Induction of apoptosis in human HL60 cells assessed as externalization of phosphotidylserine at 3 uM after 24 hrs by AnnexinV-FITC/propidium iodide staining-based flow cytometry; type: functional, cell-based; how it was run: as §2
SK-MEL-1 = assay: Cytotoxicity against human SK-MEL-1 cells after 72 hrs by MTT assay; type: functional, cell-based; settings: SK-MEL-1, 72 h; how it was run: as §3
HL-60 [18] = assay: Induction of apoptosis in human HL60 cells assessed as procaspase-6 cleavage at 3 uM after 24 hrs by immunoblotting analysis; type: functional, cell-based; how it was run: as §1
HL-60 [19] = assay: Induction of apoptosis in human HL60 cells assessed as release of cytochrome c to cytosolic fraction by Western blotting analysis; type: functional, cell-based
HL-60 [20] = assay: Cell cycle arrest in human HL60 cells assessed as accumulation at Sub-G1 phase at 3 uM after 24 hrs by […]propidium iodide staining-based flow cytometry (reference value: 4%); type: functional
HL-60 [21] = assay: Induction of apoptosis in human HL60 cells assessed as hypodiploid cells after 24 hrs by flow cytometry in presence of caspase-8 inhibitor Z-IETD-FMK; type: functional, cell-based
How it was run: (§5)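 HL-60 cells pretreated 1 h with caspase inhibitor, then given diterpene for 24 h; hypodiploid cells counted by flow cytometry; mean ± SE of three independent experiments in triplicate.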

MOLT-3 = assay: Cytotoxicity against human MOLT3 cells after 72 hrs by MTT assay; type: functional, cell-based; settings: MOLT-3, 72 h; how it was run: as §3
HL-60 [22] = assay: Cell cycle arrest in human HL60 cells assessed as accumulation at S phase at 3 uM after 24 hrs by […]propidium iodide staining-based flow cytometry (reference value: 32%); type: functional
HL-60 [23] = assay: Induction of ROS-mediated cell death in human HL60 cells preincubated for 2 hrs in presence of NAC; type: functional, cell-based
How it was run: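 Antioxidant test in HL-60 cells: NAC 10 mM added with the diterpene, or NAC and diterpene preincubated together for 2 h before addition to cells; cell death then measured.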

HL-60 [24] = assay: Induction of apoptosis in human HL60 cells assessed as nuclear chromatin condensation after 6 hrs by Hoechst 33258 staining-based fluorescence microscopy; type: functional, cell-based
HL-60 [25] = assay: Induction of apoptosis in human HL60 cells assessed as reduction in mitochondrial membrane potential at 3 uM after 24 hrs by JC-1 staining-based flow cytometry in presence of bongkrekic acid; type: functional, cell-based; how it was run: as §4
HL-60 [26] = assay: Induction of apoptosis in human HL60 cells assessed as DNA fragmentation at 3 uM after 24 hrs by […]; type: functional, cell-based
HL-60 [27] = assay: Induction of apoptosis in human HL60 cells assessed as release of AIF to cytosolic fraction by Western blotting analysis; type: functional, cell-based
HL-60 [28] = assay: Induction of apoptosis in human HL60 cells assessed as hypodiploid cells at 3 uM by flow cytometry; type: functional, cell-based; settings: TDE = time-dependent effect
MCF7 = assay: Cytotoxicity against human MCF7 cells after 72 hrs by MTT assay; type: functional, cell-based; settings: MCF7, 72 h; how it was run: as §3
HL-60 [29] = assay: Induction of apoptosis in human HL60 cells assessed as procaspase-3 cleavage at 3 uM after 24 hrs by immunoblotting analysis; type: functional, cell-based; how it was run: as §1
HL-60 [30] = assay: Induction of apoptosis in human HL60 cells after 24 hrs by flow cytometry in presence of caspase-9 inhibitor Z-LEHD-FMK; type: functional, cell-based; how it was run: as §5

Row | Compound | Activity (HL-60 [1]) | Activity (HL-60 [2]) [%] | Activity (HL-60 [3]) | Activity (HL-60 [4]) [%] | Activity (HL-60 [5]) | pIC50 (U-937 [6]) | Activity (HL-60 [7]) | Activity (HL-60 [8]) | Activity (HL-60 [9]) [%] | Activity (HL-60 [10]) | pIC50 (U-937 [11]) | pIC50 (HL-60 [12]) | Activity (HL-60 [13]) | Activity (HL-60 [14]) | Activity (HL-60 [15]) | Activity (HL-60 [16]) | Activity (HL-60 [17]) | pIC50 (SK-MEL-1) | Activity (HL-60 [18]) | Activity (HL-60 [19]) | further results
1 | CC(=O)O[C@H]1C2=C(C(=O)C(OC(=O)c3ccccc3)=C(C(C)C)C2=O)[C@@]2(C)CCCC(C)(C)[C@@H]2[C@@H]1OC(=O)c1ccccc1 | Active | 48 | Active | 20.7 | Active | 5.74 | Active | Active | 20.7 | Active | 6.22 | 5.44 | Active | Active | Active | Active | Active | 5.51 | Active | Active | Activity (HL-60 [20]): 40%; Activity (HL-60 [21]): inactive; pIC50 (MOLT-3): 5.16; Activity (HL-60 [22]): 16%; Activity (HL-60 [23]): inactive; Activity (HL-60 [24]): Active; Activity (HL-60 [25]): Active; Activity (HL-60 [26]): Active; Activity (HL-60 [27]): Active; Activity (HL-60 [28]): tde; pIC50 (MCF7): 4.59; Activity (HL-60 [29]): Active; Activity (HL-60 [30]): Active
2 | CC(=O)O[C@H]1C2=C(C(=O)C(OC(=O)c3ccc(Cl)cc3)=C(C(C)C)C2=O)[C@@]2(C)CCCC(C)(C)[C@@H]2[C@@H]1O | Active | 40.4 | Active | 28.8 | Active | 5.96 | Active | Active | 28.8 | Active | 5.96 | 5.62 | Active | Active | Active | Active | Active | 5.40 | inactive | Active | Activity (HL-60 [20]): 32%; Activity (HL-60 [21]): Active; pIC50 (MOLT-3): 5.85; Activity (HL-60 [22]): 23%; Activity (HL-60 [23]): inactive; Activity (HL-60 [24]): Active; Activity (HL-60 [25]): Active; Activity (HL-60 [26]): Active; Activity (HL-60 [27]): Active; Activity (HL-60 [28]): tde; pIC50 (MCF7): 5.54; Activity (HL-60 [29]): Active; Activity (HL-60 [30]): Active
3 | COc1ccc(C(=O)OC2=C(C(C)C)C(=O)C3=C(C2=O)[C@@]2(C)CCCC(C)(C)[C@@H]2[C@H](O)[C@H]3OC(C)=O)cc1 | Active | 34.5 | Active | 30.2 | Active | 5.85 | Active | Active | 30.2 | Active | 5.68 | 5.57 | Active | Active | Active | Active | Active | 5.14 | inactive | Active | Activity (HL-60 [20]): 28%; Activity (HL-60 [21]): Active; pIC50 (MOLT-3): 5.82; Activity (HL-60 [22]): 21%; Activity (HL-60 [23]): inactive; Activity (HL-60 [24]): Active; Activity (HL-60 [25]): Active; Activity (HL-60 [26]): Active; Activity (HL-60 [27]): Active; Activity (HL-60 [28]): tde; pIC50 (MCF7): 5.51; Activity (HL-60 [29]): Active; Activity (HL-60 [30]): Active
